Values after ≈ are worked out from the molar mass of the structure shown. Active and inactive are the calls of the source. The calls are words filed in the database; no cut-off is given here.
Columns and labels:
[1] = test system: Staphylococcus aureus; assay: Antibacterial activity against Staphylococcus aureus at 50 ug/ml after 24 hrs by agar well diffusion method; assay type: functional; conditions: read-out: DIZ
Method in brief: (§1)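 Agar well diffusion. Nutrient plates swabbed with 24 h broth culture of the bacterium; 6 mm wells bored and loaded with DMSO solutions of compound (wells at 50 and 100 per well). Chloramphenicol positive control, DMSO negative control. Plates held 37 °C, 24 h; inhibition zone diameter (mm) measured, mean of duplicates.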

[2] = test system: Staphylococcus aureus; assay: Antibacterial activity against Staphylococcus aureus at 100 ug/ml after 24 hrs by agar well diffusion method; assay type: functional; conditions: read-out: DIZ; method in brief: as §1
[3] = test system: Bacillus subtilis; assay: Antibacterial activity against Bacillus subtilis at 50 ug/ml after 24 hrs by agar well diffusion method; assay type: functional; conditions: read-out: DIZ; method in brief: as §1
[4] = test system: Bacillus subtilis; assay: Antibacterial activity against Bacillus subtilis at 100 ug/ml after 24 hrs by agar well diffusion method; assay type: functional; conditions: read-out: DIZ; method in brief: as §1
[5] = test system: Pseudomonas aeruginosa; assay: Antibacterial activity against Pseudomonas aeruginosa at 50 ug/ml after 24 hrs by agar well diffusion method; assay type: functional; conditions: for zone of inhibition at 50 µg/mL: read-out: DIZ; method in brief: as §1
[6] = test system: Pseudomonas aeruginosa; assay: Antibacterial activity against Pseudomonas aeruginosa at 100 ug/ml after 24 hrs by agar well diffusion method; assay type: functional; conditions: for zone of inhibition at 100 µg/mL: read-out: DIZ; method in brief: as §1
[7] = test system: Klebsiella pneumoniae; assay: Antibacterial activity against Klebsiella pneumoniae at 50 ug/ml after 24 hrs by agar well diffusion method; assay type: functional; conditions: for zone of inhibition at 50 µg/mL: read-out: DIZ; method in brief: as §1
[8] = test system: Klebsiella pneumoniae; assay: Antibacterial activity against Klebsiella pneumoniae at 100 ug/ml after 24 hrs by agar well diffusion method; assay type: functional; conditions: for zone of inhibition at 100 µg/mL: read-out: DIZ; method in brief: as §1
[9] = test system: Aspergillus niger; assay: Antifungal activity against Aspergillus niger at 50 ug/ml after 48 hrs by agar well diffusion method; assay type: functional; conditions: for zone of inhibition at 50 µg/mL: read-out: DIZ
Method in brief: (§2)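 Fungal agar well diffusion. Plates swabbed with fungal culture, 6 mm wells filled with DMSO solutions of compound (50 and 100 per well). Ketoconazole positive and DMSO negative controls. Plates incubated 28 °C for 48 h; zone of inhibition diameter (mm) read, average of duplicates.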

[10] = test system: Aspergillus niger; assay: Antifungal activity against Aspergillus niger at 100 ug/ml after 48 hrs by agar well diffusion method; assay type: functional; conditions: for zone of inhibition at 100 µg/mL: read-out: DIZ; method in brief: as §2
[11] = test system: Penicillium chrysogenum; assay: Antifungal activity against Penicillium chrysogenum at 50 ug/ml after 48 hrs by agar well diffusion method; assay type: functional; conditions: for zone of inhibition at 50 µg/mL: read-out: DIZ; method in brief: as §2
[12] = test system: Penicillium chrysogenum; assay: Antifungal activity against Penicillium chrysogenum at 100 ug/ml after 48 hrs by agar well diffusion method; assay type: functional; conditions: for zone of inhibition at 100 µg/mL: read-out: DIZ; method in brief: as §2
[13] = test system: Staphylococcus aureus; assay: Antibacterial activity against Staphylococcus aureus after 24 hrs by broth dilution method; assay type: functional
Method in brief: (§3)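 Broth dilution MIC. Test samples in DMSO added at increasing concentrations to tubes of nutrient broth cultures, incubated 37 °C for 24 h. Visible turbidity scored against NB control; solvent and no-sample controls included. MIC = lowest concentration preventing visible growth.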

[14] = test system: Bacillus subtilis; assay: Antibacterial activity against Bacillus subtilis after 24 hrs by broth dilution method; assay type: functional; method in brief: as §3
[15] = test system: Pseudomonas aeruginosa; assay: Antibacterial activity against Pseudomonas aeruginosa after 24 hrs by broth dilution method; assay type: functional; method in brief: as §3
[16] = test system: Klebsiella pneumoniae; assay: Antibacterial activity against Klebsiella pneumoniae after 24 hrs by broth dilution method; assay type: functional; method in brief: as §3
[17] = test system: Aspergillus niger; assay: Antifungal activity against Aspergillus niger after 48 hrs by broth dilution method; assay type: functional
Method in brief: (§4)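 Fungal MIC by broth dilution. Compounds dissolved in DMSO, added at rising concentrations to fungal culture tubes, incubated 28 °C for 48 h. Tubes read for visible turbidity alongside a solvent control; lowest concentration with no visible growth taken as MIC.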

[18] = test system: Penicillium chrysogenum; assay: Antifungal activity against Penicillium chrysogenum after 48 hrs by broth dilution method; assay type: functional; method in brief: as §4
[19] = test system: Staphylococcus aureus; assay: Bactericidal activity against Staphylococcus aureus after 24 hrs by broth dilution method; assay type: functional
[20] = test system: Bacillus subtilis; assay: Bactericidal activity against Bacillus subtilis after 24 hrs by broth dilution method; assay type: functional
[21] = test system: Pseudomonas aeruginosa; assay: Bactericidal activity against Pseudomonas aeruginosa after 24 hrs by broth dilution method; assay type: functional
[22] = test system: Klebsiella pneumoniae; assay: Bactericidal activity against Klebsiella pneumoniae after 24 hrs by broth dilution method; assay type: functional
[23] = test system: Aspergillus niger; assay: Fungicidal activity against Aspergillus niger after 48 hrs by broth dilution method; assay type: functional
[24] = test system: Penicillium chrysogenum; assay: Fungicidal activity against Penicillium chrysogenum after 48 hrs by broth dilution method; assay type: functional
[25] = test system: A549; assay: Cytotoxicity against human A549 cells up to 0.2 mM after 72 hrs by MTT assay
[26] = test system: Bacillus subtilis; assay: Ratio of MBC to MIC for Bacillus subtilis after 24 hrs; assay type: functional
[27] = test system: Penicillium chrysogenum; assay: Ratio of MFC to MIC for Penicillium chrysogenum after 48 hrs; assay type: functional
[28] = test system: A549; assay: Cytotoxicity against human A549 cells after 72 hrs by MTT assay; assay type: functional, cell-based
Method in brief: (§5)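 A549 lung carcinoma cells, 5 × 10⁴ per well, in DMEM with 10% FBS and antibiotics at 37 °C, 5% CO₂. After 3–4 h attachment, compound added at various concentrations for 72 h. MTT then added for 3 h, formazan dissolved in DMSO, absorbance read at 550 nm. Triplicate wells, three independent experiments; IC50 derived by curve fitting.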

[29] = test system: A549; assay: Cytotoxicity against human A549 cells assessed as decrease in viability at 100 to 200 uM after 72 hrs by MTT assay; assay type: functional, cell-based; method in brief: as §5
[30] = test system: A549; assay: Cytotoxicity against human A549 cells assessed as viability at 12.5 uM after 72 hrs by MTT assay; assay type: functional; conditions: A549, 72 h, read-out: Activity; method in brief: as §5

| MIC [13] | MIC [14] | MIC [15] | MIC [16] | MIC [17] | MIC [18] | SMILES | zone of inhibition at 50 µg/mL [1] | zone of inhibition at 100 µg/mL [2] | zone of inhibition at 50 µg/mL [3] | zone of inhibition at 100 µg/mL [4] | zone of inhibition at 50 µg/mL [5] | zone of inhibition at 100 µg/mL [6] | zone of inhibition at 50 µg/mL [7] | zone of inhibition at 100 µg/mL [8] | zone of inhibition at 50 µg/mL [9] | zone of inhibition at 100 µg/mL [10] | zone of inhibition at 50 µg/mL [11] | zone of inhibition at 100 µg/mL [12] | MBC [19] | Activity [25] | also measured |
| --- | --- | --- | --- | --- | --- | --- | --- | --- | --- | --- | --- | --- | --- | --- | --- | --- | --- | --- | --- | --- | --- |
| 50 µg/mL (≈ 82.6 µM) | 25 µg/mL (≈ 41.3 µM) | 50 µg/mL (≈ 82.6 µM) | 100 µg/mL (≈ 165 µM) | 25 µg/mL (≈ 41.3 µM) | 50 µg/mL (≈ 82.6 µM) | Nn1c(CS(=O)(=O)Nc2ccc(Cl)cc2)nnc1CS(=O)(=O)c1c[nH]cc1S(=O)(=O)c1ccc(Cl)cc1 | 30 mm | 33 mm | 29 mm | 33 mm | 25 mm | 28 mm | 34 mm | 36 mm | 32 mm | 34 mm | 33 mm | 36 mm | 200 µg/mL (≈ 330 µM) | inactive | MBC [20]: 100 µg/mL (≈ 165 µM); MBC [21]: > 200 µg/mL; MBC [22]: > 200 µg/mL; MFC [23]: 100 µg/mL (≈ 165 µM); MFC [24]: > 200 µg/mL |
| 12.5 µg/mL (≈ 22.1 µM) | 12.5 µg/mL (≈ 22.1 µM) | 12.5 µg/mL (≈ 22.1 µM) | 25 µg/mL (≈ 44.1 µM) | 12.5 µg/mL (≈ 22.1 µM) | 25 µg/mL (≈ 44.1 µM) | Nn1c(CS(=O)(=O)/C=C/S(=O)(=O)c2ccc(Cl)cc2)nnc1CS(=O)(=O)Nc1ccc(Cl)cc1 | 32 mm | 35 mm | 36 mm | 38 mm | 31 mm | 33 mm | 39 mm | 40 mm | 32 mm | 34 mm | 35 mm | 38 mm | 50 µg/mL (≈ 88.3 µM) | inactive | MBC [20]: 25 µg/mL (≈ 44.1 µM); MBC [21]: 50 µg/mL (≈ 88.3 µM); MBC [22]: 100 µg/mL (≈ 177 µM); MFC [23]: 100 µg/mL (≈ 177 µM); MFC [24]: 50 µg/mL (≈ 88.3 µM); Ratio [26]: 2; Ratio [27]: 2 |
| 50 µg/mL (≈ 82.4 µM) | 12.5 µg/mL (≈ 20.6 µM) | 25 µg/mL (≈ 41.2 µM) | 50 µg/mL (≈ 82.4 µM) | 12.5 µg/mL (≈ 20.6 µM) | 25 µg/mL (≈ 41.2 µM) | Nn1c(CS(=O)(=O)Nc2ccc(Cl)cc2)nnc1CS(=O)(=O)c1c[nH]nc1S(=O)(=O)c1ccc(Cl)cc1 | 31 mm | 34 mm | 33 mm | 35 mm | 30 mm | 32 mm | 37 mm | 39 mm | 30 mm | 34 mm | 33 mm | 37 mm | 200 µg/mL (≈ 330 µM) | inactive | MBC [20]: 50 µg/mL (≈ 82.4 µM); MBC [21]: 100 µg/mL (≈ 165 µM); MBC [22]: 200 µg/mL (≈ 330 µM); MFC [23]: 50 µg/mL (≈ 82.4 µM); MFC [24]: 100 µg/mL (≈ 165 µM) |
| – | – | – | – | – | – | O=S(=O)(/C=C/S(=O)(=O)c1ccc(Cl)cc1)Cc1nnc(CS(=O)(=O)Nc2ccc(Cl)cc2)o1 | 14 mm | 17 mm | 15 mm | 17 mm | 16 mm | 19 mm | 15 mm | 17 mm | 19 mm | 22 mm | 21 mm | 25 mm | – | – | Activity [28]: Dose-dependent effect; IC50 ([28]; A549, 72 h): 31.7 µM; Activity [29]: Active; viability at 12.5 µM [30]: > 75% |
| – | – | – | – | – | – | Cc1ccc(NS(=O)(=O)Cc2nnc(CS(=O)(=O)c3c[nH]cc3S(=O)(=O)c3ccc(C)cc3)n2N)cc1 | 16 mm | 18 mm | 19 mm | 21 mm | 13 mm | 15 mm | 21 mm | 23 mm | 18 mm | 19 mm | 18 mm | 21 mm | – | inactive | – |
| – | – | – | – | – | – | O=S(=O)(Cc1nnc(CS(=O)(=O)c2c[nH]cc2S(=O)(=O)c2ccccc2)o1)Nc1ccccc1 | 12 mm | 14 mm | 13 mm | 15 mm | – | – | – | – | – | – | – | – | – | inactive | diameter of the inhibition zone (DIZ) [5]: inactive; diameter of the inhibition zone (DIZ) [6]: inactive; diameter of the inhibition zone (DIZ) [7]: inactive; diameter of the inhibition zone (DIZ) [8]: inactive; diameter of the inhibition zone (DIZ) [9]: inactive; diameter of the inhibition zone (DIZ) [10]: inactive; diameter of the inhibition zone (DIZ) [11]: inactive; diameter of the inhibition zone (DIZ) [12]: inactive |

| SMILES | MIC [13] | MIC [14] | MIC [15] | MIC [16] | MIC [17] | MIC [18] | zone of inhibition at 50 µg/mL [1] | zone of inhibition at 100 µg/mL [2] | zone of inhibition at 50 µg/mL [3] | zone of inhibition at 100 µg/mL [4] | zone of inhibition at 50 µg/mL [5] | zone of inhibition at 100 µg/mL [6] | zone of inhibition at 50 µg/mL [7] | zone of inhibition at 100 µg/mL [8] | zone of inhibition at 50 µg/mL [9] | zone of inhibition at 100 µg/mL [10] | zone of inhibition at 50 µg/mL [11] | zone of inhibition at 100 µg/mL [12] | MBC [19] | Activity [25] | also measured |
| --- | --- | --- | --- | --- | --- | --- | --- | --- | --- | --- | --- | --- | --- | --- | --- | --- | --- | --- | --- | --- | --- |
| CC(=O)N1CCN(c2ccc(OCC3COC(Cn4ccnc4)(c4ccc(Cl)cc4Cl)O3)cc2)CC1 (configuration not stated) [KETOCONAZOLE] | – | – | – | – | 6.25 µg/mL (≈ 11.8 µM) | 12.5 µg/mL (≈ 23.5 µM) | – | – | – | – | – | – | – | – | 33 mm | 36 mm | 36 mm | 38 mm | – | – | – |
| O=C(N[C@H](CO)[C@H](O)c1ccc([N+](=O)[O-])cc1)C(Cl)Cl [CHLORAMPHENICOL] | 6.25 µg/mL (≈ 19.3 µM) | 6.25 µg/mL (≈ 19.3 µM) | 6.25 µg/mL (≈ 19.3 µM) | 12.5 µg/mL (≈ 38.7 µM) | – | – | 33 mm | 35 mm | 34 mm | 38 mm | 27 mm | 30 mm | 40 mm | 42 mm | – | – | – | – | – | – | – |
